{"source": "ChEMBL document CHEMBL1806443", "about": "“Novel imidazo[4,5-b]pyridine and triaza-benzo[c]fluorene derivatives: synthesis, antiproliferative activity and DNA binding studies” (Eur J Med Chem, 2011)", "key": {"MIA PaCa-2 [1]": {"tested_on": "MIA PaCa-2", "test": "Cell cycle arrest in human MIAPaCa2 cells assessed as accumulation at S phase at 10 uM after 24 hrs by propidium iodide staining based flow cytometeric analysis (reference value: 29.2 +/- 4.2%)", "type": "functional"}, "SW-620 [2]": {"tested_on": "SW-620", "test": "Cell cycle arrest in human SW620 cells assessed as accumulation at S phase at 1 uM after 48 hrs by propidium iodide staining based flow cytometeric analysis (reference value: 31.9 +/- 1%)", "type": "functional"}, "SW-620 [3]": {"tested_on": "SW-620", "test": "Antiproliferative activity against human SW620 cells after 72 hrs by MTT assay", "type": "functional, cell-based", "details": "Homo sapiens, SW-620, 72 h", "procedure,_shortened": "(§1)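 Monolayer cells in DMEM with 10% FBS, 2 mM L-glutamine, penicillin and streptomycin at 37 °C, 5% CO2. Seeded at 3000-6000 cells/well by doubling time on day 0. Five 10-fold dilutions (0.01–100 µM) were added and incubated 72 h. MTT read-out, converted to percentage growth. IC50 by linear regression between bracketing concentrations. Quadruplicate points, three independent experiments, ANOVA/Tukey p<0.05.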"}, "WI-38 [4]": {"tested_on": "WI-38", "test": "Cytostatic activity against human WI38 cells at 1 to 10 uM after 72 hrs by MTT assay", "type": "ADME, cell-based", "details": "wi-38, 72 h", "procedure,_shortened": "(§2)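 Monolayers in DMEM with 10% FBS, 2 mM L-glutamine, penicillin and streptomycin (37 °C, 5% CO2) were seeded at 3000–6000 cells/well on day 0. Five 10-fold dilutions (0.01–100 µM) were added, followed by 72-h incubation and MTT read-out. Absorbances were converted to percentage growth by the NIH formulae. Each point was run in quadruplicate in three experiments; ANOVA with Tukey test.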"}, "MIA PaCa-2 [5]": {"tested_on": "MIA PaCa-2", "test": "Cell cycle arrest in human MIAPaCa2 cells assessed as accumulation at G1 phase at 5 uM after 48 hrs by propidium iodide staining based flow cytometeric analysis (reference value: 65.2 +/- 1.9%)", "type": "functional"}, "Nucleic Acid [6]": {"tested_on": "Nucleic Acid", "test": "Binding affinity to calf thymus DNA assessed as change in melting temperature at compound to polynucleotide ratio of 0.3 by UV-VIS spectroscopic analysis", "type": "nucleic-acid assay", "details": "Bos taurus", "procedure,_shortened": "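ct-DNA alone or with compound at set r = [compound]/[polynucleotide], in cacodylate buffer pH 7.0, I = 0.05 mol dm^-3. Absorbance at 260 nm followed against temperature, ligand absorbance subtracted, curves normalized. Tm is the transition midpoint, from the first-derivative maximum or by tangent method. ΔTm = Tm(complex) − Tm(free DNA), mean of ≥2 runs, error ±0.5 °C.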"}, "SW-620 [7]": {"tested_on": "SW-620", "test": "Cell cycle arrest in human SW620 cells assessed as accumulation at G2/M phase at 1 uM after 48 hrs by propidium iodide staining based flow cytometeric analysis (reference value: 16.1 +/- 0.9%)", "type": "functional"}, "MIA PaCa-2 [8]": {"tested_on": "MIA PaCa-2", "test": "Induction of apoptosis in human MIAPaCa2 cells assessed as morphological change after 24 to 48 hrs by microscopic analysis", "type": "functional, cell-based", "procedure,_shortened": "(§3)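 Cells were seeded at 3 × 10^4 per well and exposed 24 h later to 1, 5 or 10 µM for 24 and 48 h. Apoptotic morphology (cell shrinkage, chromatin condensation) was scored by inverted light microscopy at 200× magnification.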"}, "SW-620 [9]": {"tested_on": "SW-620", "test": "Induction of apoptosis in human SW620 cells assessed as morphological change at 5 to 10 uM after 24 to 48 hrs by microscopic analysis", "type": "functional, cell-based", "procedure,_shortened": "as §3"}, "MIA PaCa-2 [10]": {"tested_on": "MIA PaCa-2", "test": "Cell cycle arrest in human MIAPaCa2 cells assessed as accumulation at subG1 phase at 10 uM after 24 hrs by propidium iodide staining based flow cytometeric analysis (reference value: 48.7 +/- 0.7%)", "type": "functional"}, "MIA PaCa-2 [11]": {"tested_on": "MIA PaCa-2", "test": "Cell cycle arrest in human MIAPaCa2 cells assessed as accumulation at subG1 phase at 5 uM after 24 hrs by propidium iodide staining based flow cytometeric analysis (reference value: 48.7 +/- 0.7%)", "type": "functional"}, "Nucleic Acid [12]": {"tested_on": "Nucleic Acid", "test": "Binding affinity to calf thymus DNA assessed as hypochromic changes at 347 nm wavelength by UV-Vis spectrophotometric titrations", "type": "nucleic-acid assay", "details": "Bos taurus", "procedure,_shortened": "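UV/Vis titration: aliquots of ct-DNA (concentration as phosphate) added to compound solution in sodium cacodylate buffer pH 7.0, I = 0.05 mol dm^-3, 1 cm quartz cuvettes. Hypochromism followed at band maxima. Compound absorbance linear up to 2.0 × 10^-5 mol dm^-3. Binding data fitted by the Scatchard equation.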"}, "MIA PaCa-2 [13]": {"tested_on": "MIA PaCa-2", "test": "Cell cycle arrest in human MIAPaCa2 cells assessed as accumulation at G1 phase at 1 uM after 24 hrs by propidium iodide staining based flow cytometeric analysis (reference value: 51.2 +/- 2.7%)", "type": "functional"}, "SW-620 [14]": {"tested_on": "SW-620", "test": "Cell cycle arrest in human SW620 cells assessed as accumulation at G1 phase at 5 uM after 24 hrs by propidium iodide staining based flow cytometeric analysis (reference value: 29.3 +/- 1.5%)", "type": "functional"}, "HEp-2 [15]": {"tested_on": "HEp-2", "test": "Antiproliferative activity against human Hep2 cells after 72 hrs by MTT assay", "type": "functional, cell-based", "details": "Homo sapiens, HEp-2, 72 h", "procedure,_shortened": "as §1"}, "SK-BR-3 [16]": {"tested_on": "SK-BR-3", "test": "Antiproliferative activity against human SKBR3 cells after 72 hrs by MTT assay", "type": "functional, cell-based", "details": "Homo sapiens, SK-BR-3, 72 h", "procedure,_shortened": "as §1"}, "Nucleic Acid [17]": {"tested_on": "Nucleic Acid", "test": "Binding affinity to calf thymus DNA assessed as fluorescence quenching at compound to DNA ratio of 0.28 by fluorimetric titrations", "type": "nucleic-acid assay", "details": "Bos taurus", "procedure,_shortened": "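Fluorimetric titration: portions of ct-DNA (sonicated, filtered, concentration as phosphate) added to compound in cacodylate buffer pH 7.0, I = 0.05 mol dm^-3. Emission 350–600 nm, sample absorbance <0.05 at excitation, mostly DNA excess (r < 0.1). Ks and n = [bound compound]/[DNA phosphate] by non-linear least-squares Scatchard fitting.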"}, "Nucleic Acid [18]": {"tested_on": "Nucleic Acid", "test": "Binding affinity to calf thymus DNA assessed as increase in CD band at 275 nm wavelength by circular dichroism spectroscopy", "type": "nucleic-acid assay", "details": "Bos taurus", "procedure,_shortened": "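CD spectra of ct-DNA (1.0 × 10^-5 mol dm^-3, as phosphate) titrated with compound at 25 °C. Sodium cacodylate buffer pH 7.0, I = 0.05 mol dm^-3, 1 cm quartz cuvette. DNA band (~274–275 nm) and induced bands above 300 nm followed versus r = [compound]/[ct-DNA].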"}, "MIA PaCa-2 [19]": {"tested_on": "MIA PaCa-2", "test": "Cytostatic activity against human MIAPaCa2 cells at 1 to 10 uM after 72 hrs by MTT assay", "type": "functional, cell-based", "procedure,_shortened": "as §2"}, "SW-620 [20]": {"tested_on": "SW-620", "test": "Cell cycle arrest in human SW620 cells assessed as accumulation at G2/M phase at 1 uM after 24 hrs by propidium iodide staining based flow cytometeric analysis (reference value: 22.3 +/- 2.9%)", "type": "functional"}, "MIA PaCa-2 [21]": {"tested_on": "MIA PaCa-2", "test": "Cell cycle arrest in human MIAPaCa2 cells assessed as accumulation at G2/M phase at 5 uM after 48 hrs by propidium iodide staining based flow cytometeric analysis (reference value: 14.3 +/- 1.8%)", "type": "functional"}, "SK-BR-3 [22]": {"tested_on": "SK-BR-3", "test": "Antiproliferative activity against human SKBR3 cells at 0.1 to 10 uM after 72 hrs by MTT assay", "type": "functional, cell-based", "procedure,_shortened": "as §1"}, "WI-38 [23]": {"tested_on": "WI-38", "test": "Antiproliferative activity against human WI38 cells after 72 hrs by MTT assay", "type": "cell-based", "details": "Homo sapiens, WI-38, 72 h", "procedure,_shortened": "as §1"}, "HEp-2 [24]": {"tested_on": "HEp-2", "test": "Antiproliferative activity against human Hep2 cells at 0.1 to 10 uM after 72 hrs by MTT assay", "type": "functional, cell-based", "procedure,_shortened": "as §1"}, "SW-620 [25]": {"tested_on": "SW-620", "test": "Cell cycle arrest in human SW620 cells assessed as accumulation at G1 phase at 10 uM after 48 hrs by propidium iodide staining based flow cytometeric analysis (reference value: 52.7 +/- 0.9%)", "type": "functional"}}, "note": "Activity calls are given as the source filed them. The rule behind the calls is not given here."}
{"smiles": "Cl.c1cnc2nc3ccc4ccc(C5=NCCN5)cc4n3c2c1", "values": [{"measurement": "Activity", "setting": "MIA PaCa-2 [1]", "value": 29.3, "unit": "%"}, {"measurement": "Activity", "setting": "SW-620 [2]", "value": 45.4, "unit": "%"}, {"measurement": "IC50", "setting": "SW-620 [3]", "value": 0.64, "unit": "µM"}, {"measurement": "Activity", "setting": "WI-38 [4]", "value": "Toxic"}, {"measurement": "Activity", "setting": "MIA PaCa-2 [5]", "value": 42.4, "unit": "%"}, {"measurement": "ΔTm", "setting": "Nucleic Acid [6]", "value": 6.4, "unit": "°C"}, {"measurement": "Activity", "setting": "SW-620 [7]", "value": 19.4, "unit": "%"}, {"measurement": "Activity", "setting": "MIA PaCa-2 [8]", "value": "Dose-dependent effect"}, {"measurement": "Activity", "setting": "SW-620 [9]", "value": "Active"}, {"measurement": "Activity", "setting": "MIA PaCa-2 [10]", "value": 50.2, "unit": "%"}, {"measurement": "Activity", "setting": "MIA PaCa-2 [11]", "value": 53.4, "unit": "%"}, {"measurement": "Activity", "setting": "Nucleic Acid [12]", "value": 45, "unit": "%"}, {"measurement": "Activity", "setting": "MIA PaCa-2 [13]", "value": 41.6, "unit": "%"}, {"measurement": "Activity", "setting": "SW-620 [14]", "value": 86.1, "unit": "%"}, {"measurement": "IC50", "setting": "HEp-2 [15]", "value": 0.27, "unit": "µM"}, {"measurement": "IC50", "setting": "SK-BR-3 [16]", "value": 2.2, "unit": "µM"}, {"measurement": "log Ks", "setting": "Nucleic Acid [17]", "value": 5.9}, {"measurement": "Activity", "setting": "Nucleic Acid [18]", "value": "Active"}, {"measurement": "Activity", "setting": "MIA PaCa-2 [19]", "value": "Active"}, {"measurement": "Activity", "setting": "SW-620 [20]", "value": 18.5, "unit": "%"}, {"measurement": "Activity", "setting": "MIA PaCa-2 [21]", "value": 20.8, "unit": "%"}, {"measurement": "Activity", "setting": "SK-BR-3 [22]", "value": "Active"}, {"measurement": "IC50", "setting": "WI-38 [23]", "value": 1.77, "unit": "µM"}, {"measurement": "Activity", "setting": "HEp-2 [24]", "value": "Active"}, {"measurement": "Activity", "setting": "SW-620 [25]", "value": 39.9, "unit": "%"}]}
